Assay results published in ChEMBL document CHEMBL4393663, “Targeting gliomas with triazene-based hybrids: Structure-activity relationship, mechanistic study and stability” (Eur J Med Chem, 2019).
The source made the active and inactive calls. The rule behind the calls is not given here.

Test system: GL261
Test: Cytotoxicity against mouse GL261 cells assessed as reduction in cell viability incubated for 48 hrs by MTS assay
Assay type: functional, cell-based
Details: GL261, 48 h

Row | Compound | IC50
1 | CCCC(CCC)C(=O)N(C)/N=N/c1ccc(C(=O)OCC)cc1 | > 100 µM
2 | CCCC(CCC)C(=O)N(C)/N=N/c1ccc(Cl)cc1 | 58.4 µM
3 | CCCC(CCC)C(=O)N(C)/N=N/c1ccc(C(N)=O)cc1 | 11.9 µM
4 | CCCC(CCC)C(=O)N(C)/N=N/c1ccc(C(C)=O)cc1 | 47 µM

Test system: not listed separately
Test: Stability of the compound in PBS buffer at pH 7.4 assessed as half life by HPLC analysis
Assay type: physicochemical
Details: not given

Row | Compound | half-life
5 | CCCC(CCC)C(=O)N(C)/N=N/c1ccc(C(=O)OCC)cc1 | 34.1 h
6 | CCCC(CCC)C(=O)N(C)/N=N/c1ccc(Cl)cc1 | 27.3 h
7 | CCCC(CCC)C(=O)N(C)/N=N/c1ccc(C(N)=O)cc1 | > 40 h
8 | CCCC(CCC)C(=O)N(C)/N=N/c1ccc(C(C)=O)cc1 | > 40 h

Molecular target: T1, Histone deacetylase (Homo sapiens) (UniProt Q13547+O15379+Q9UBN7+Q92769+Q9UQL6+Q8WUI4+Q9BY41+Q96DB2+P56524+Q9UKV0+Q969S8)
Test: Inhibition of HDAC in human HeLa nuclear extract assessed as enzyme residual activity at 10 nM using Boc-Lys(acetyl)-AMC as substrate and measured after 15 mins by fluorescence assay relative to control
Assay type: cell-free
Details: not given
How it was run: (§1)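 Fluorometric HDAC activity kit with HeLa nuclear extract as enzyme source; compounds from 20 mM DMSO stock, tested in duplicate. Deacetylated substrate treated with lysine developer; fluorescence read after 15 min at ex 360/em 460 nm.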

Row | Compound | Activity
9 | O=C(/C=C/c1ccc2c(c1)C(=O)CC1(CCN(Cc3ccccc3)CC1)C2)NO | 91%

Test system: GL261
Test: Antiinvasive activity in mouse GL261 cells assessed as reduction in cell migration at 10 uM preincubated for 48 hrs and measured after 6 hrs by giemsa staining based Boyden chamber assay
Assay type: functional
Details: not given

Row | Compound | Activity
10 | CCCC(CCC)C(=O)N(C)/N=N/c1ccc(C(N)=O)cc1 | Active

Molecular target: T1, Histone deacetylase (Homo sapiens)
Test: Inhibition of HDAC in human HeLa nuclear extract assessed as enzyme residual activity at 6.25 uM using Boc-Lys(acetyl)-AMC as substrate and measured after 15 mins by fluorescence assay relative to control
Assay type: cell-free
Details: not given
How it was run: as §1

Row | Compound | Activity
11 | CCCC(CCC)C(=O)N(C)/N=N/c1ccc(C(=O)OCC)cc1 | 88.3%
12 | CCCC(CCC)C(=O)N(C)/N=N/c1ccc(Cl)cc1 | 93%
13 | CCCC(CCC)C(=O)N(C)/N=N/c1ccc(C(N)=O)cc1 | 90.5%
14 | CCCC(CCC)C(=O)N(C)/N=N/c1ccc(C(C)=O)cc1 | 98.6%

Molecular target: T1, Histone deacetylase (Homo sapiens)
Test: Inhibition of HDAC in human HeLa nuclear extract assessed as enzyme residual activity at 100 uM using Boc-Lys(acetyl)-AMC as substrate and measured after 15 mins by fluorescence assay relative to control
Assay type: cell-free
Details: not given
How it was run: as §1

Row | Compound | Activity
15 | CCCC(CCC)C(=O)N(C)/N=N/c1ccc(C(=O)OCC)cc1 | 55.3%
16 | CCCC(CCC)C(=O)N(C)/N=N/c1ccc(Cl)cc1 | 66.4%
17 | CCCC(CCC)C(=O)N(C)/N=N/c1ccc(C(N)=O)cc1 | 79.8%
18 | CCCC(CCC)C(=O)N(C)/N=N/c1ccc(C(C)=O)cc1 | 85.8%

Molecular target: T1, Histone deacetylase (Homo sapiens)
Test: Inhibition of HDAC in human HeLa nuclear extract assessed as enzyme residual activity at 100 nM using Boc-Lys(acetyl)-AMC as substrate and measured after 15 mins by fluorescence assay relative to control
Assay type: cell-free
Details: not given
How it was run: as §1

Row | Compound | Activity
19 | O=C(/C=C/c1ccc2c(c1)C(=O)CC1(CCN(Cc3ccccc3)CC1)C2)NO | 52.4%

Test system: not listed separately
Test: Drug metabolism assessed as Cu2+-mediated compound decomposition by measuring aniline formation at 33 uM measured at 1 min interval for 30 mins by UV-Vis spectrophotometric analysis
Details: not given
How it was run: (§2)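 Decomposition monitored by UV-Vis spectroscopy in methanolic solutions containing Cu2+ or Zn2+.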

Row | Compound | Drug metabolism
20 | CN=NNc1ccc(C#N)cc1 | Metabolite detected
21 | CCOC(=O)c1ccc(/N=N/NC)cc1 | Metabolite detected
22 | CCCC(CCC)C(=O)N(C)/N=N/c1ccc(C(=O)OCC)cc1 | Metabolite not detected

Test system: GL261
Test: Induction of apoptosis in mouse GL261 cells assessed as reduction in cell viability at 10 uM incubated for 48 hrs by annexinV-PE/7-AAD staining based flow cytometric analysis
Assay type: functional
Details: not given
How it was run: (§3)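 GL261 cells exposed 48 h; trypsinized adherent cells combined with medium cells, pelleted, resuspended in PBS/1% BSA, stained with annexin V-PE/7-AAD; flow cytometry gating viable (both negative), early apoptotic (annexin+/7-AAD−), late apoptotic/dead (both positive); two readings per sample; three independent experiments in duplicate.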

Row | Compound | Activity
23 | CCCC(CCC)C(=O)N(C)/N=N/c1ccc(C(N)=O)cc1 | Active

Molecular target: T1, Histone deacetylase (Homo sapiens)
Test: Inhibition of HDAC in human HeLa nuclear extract assessed as enzyme residual activity at 1 uM using Boc-Lys(acetyl)-AMC as substrate and measured after 15 mins by fluorescence assay relative to control
Assay type: cell-free
Details: not given
How it was run: as §1

Row | Compound | Activity
24 | O=C(/C=C/c1ccc2c(c1)C(=O)CC1(CCN(Cc3ccccc3)CC1)C2)NO | 10.9%

Test system: SH-SY5Y
Test: Induction of apoptosis in human SH-SY5Y cells assessed as increase in late necrotic cells at 10 uM incubated for 48 hrs by annexinV-PE/7-AAD staining based flow cytometric analysis
Assay type: functional, cell-based
Details: not given
How it was run: (§4)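 SH-SY5Y cells grown on poly-D-lysine/laminin, differentiated 7 days with 10 µM retinoic acid, then exposed 48 h. Adherent plus floating cells pooled, resuspended in PBS/1% BSA, stained annexin V-PE/7-AAD and counted by flow cytometry into viable, early apoptotic, late apoptotic/necrotic; two readings per sample; three independent experiments in duplicate.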

Row | Compound | Activity
25 | CCCC(CCC)C(=O)N(C)/N=N/c1ccc(C(N)=O)cc1 | Active

Test system: SH-SY5Y
Test: Induction of apoptosis in human SH-SY5Y cells assessed as reduction in cell viability at 10 uM incubated for 48 hrs by annexinV-PE/7-AAD staining based flow cytometric analysis
Assay type: functional
Details: not given
How it was run: as §4

Row | Compound | Activity
26 | CCCC(CCC)C(=O)N(C)/N=N/c1ccc(C(N)=O)cc1 | Active

Test system: not listed separately
Test: Induction of alkylation in 5'-GGGAGA-3' single stranded DNA (unknown origin) at ssDNA to compound concentration ratio of 1:250M incubated for 1 hr by ESI-MS analysis
Details: not given
How it was run: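 Single-stranded oligonucleotide incubated with the compound in 10 mM ammonium bicarbonate buffer, pH 8.3, at 37 °C. Aliquots were taken at intervals and extracted three times with ethyl acetate, then centrifuged. The aqueous phase was analysed by flow-injection ESI(−) HRMS in 50:50 water/acetonitrile with 0.1% formic acid. Run in triplicate.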

Row | Compound | Activity
27 | CN=NNc1ccc(C#N)cc1 | Active

Test system: not listed separately
Test: Octanol-phosphate buffered saline distribution coefficient, log D of compound at pH 7.4 at 1 mg shake for 30 mins and measured after 48 hrs by HPLC analysis
Assay type: physicochemical
Details: not given

Row | Compound | logD at 30 min
28 | CCCC(CCC)C(=O)N(C)/N=N/c1ccc(C(=O)OCC)cc1 | 4.95
29 | CCCC(CCC)C(=O)N(C)/N=N/c1ccc(Cl)cc1 | 4.62
30 | CCCC(CCC)C(=O)N(C)/N=N/c1ccc(C(N)=O)cc1 | 3.68
31 | CCCC(CCC)C(=O)N(C)/N=N/c1ccc(C(C)=O)cc1 | 4.56

Test system: SH-SY5Y
Test: Induction of apoptosis in human SH-SY5Y cells assessed as increase in early apoptotic cells at 10 uM incubated for 48 hrs by annexinV-PE/7-AAD staining based flow cytometric analysis
Assay type: functional, cell-based
Details: not given
How it was run: as §4

Row | Compound | Activity
32 | CCCC(CCC)C(=O)N(C)/N=N/c1ccc(C(N)=O)cc1 | Active

Test system: GL261
Test: Induction of apoptosis in mouse GL261 cells assessed as increase in necrotic cells at 10 uM incubated for 48 hrs by annexinV-PE/7-AAD staining based flow cytometric analysis
Assay type: functional, cell-based
Details: not given
How it was run: as §3

Row | Compound | Activity
33 | CCCC(CCC)C(=O)N(C)/N=N/c1ccc(C(N)=O)cc1 | Active

Test system: GL261
Test: Induction of morphological changes in mouse GL261 cells assessed as increase in cell circularity at 10 uM incubated for 48 hrs by Hoechst 33258 staining based fluorescence microscopic analysis
Assay type: functional
Details: not given
How it was run: (§5)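 After 48 h exposure, GL261 cells on coverslips fixed in 4% paraformaldehyde, permeabilized (0.1% Triton X-100), blocked 30 min, stained with Alexa Fluor-594 phalloidin and Hoechst 33258; ten random fields at 630×; circularity (4π·area/perimeter²) and aspect ratio traced manually on ≥120 cells per condition; three independent experiments.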

Row | Compound | Activity
34 | CCCC(CCC)C(=O)N(C)/N=N/c1ccc(C(N)=O)cc1 | Active

Test system: not listed separately
Test: Drug metabolism assessed as Zn2+-mediated compound decomposition by measuring aniline formation at 33 uM measured at 30 mins interval for 12 hrs by UV-vis spectrophotometric analysis
Details: not given
How it was run: as §2

Row | Compound | Drug metabolism
35 | CN=NNc1ccc(C#N)cc1 | Metabolite detected
36 | CCOC(=O)c1ccc(/N=N/NC)cc1 | Metabolite detected

Test system: GL261
Test: Induction of morphological changes in mouse GL261 cells assessed as decrease in cell aspect ratio at 10 uM incubated for 48 hrs by Hoechst 33258 staining based fluorescence microscopic analysis
Assay type: functional
Details: not given
How it was run: as §5

Row | Compound | Activity
37 | CCCC(CCC)C(=O)N(C)/N=N/c1ccc(C(N)=O)cc1 | Active

Test system: not listed separately
Test: Drug metabolism assessed as Zn2+-mediated compound decomposition by measuring aniline formation 33 uM measured at 1 min interval for 30 mins by UV-Vis spectrophotometric analysis
Details: not given
How it was run: as §2

Row | Compound | Drug metabolism
38 | CCCC(CCC)C(=O)N(C)/N=N/c1ccc(C(=O)OCC)cc1 | Metabolite not detected

Test system: GL261
Test: Induction of apoptosis in mouse GL261 cells assessed as increase in late apoptotic cells at 10 uM incubated for 48 hrs by annexinV-PE/7-AAD staining based flow cytometric analysis
Assay type: functional, cell-based
Details: not given
How it was run: as §3

Row | Compound | Activity
39 | CCCC(CCC)C(=O)N(C)/N=N/c1ccc(C(N)=O)cc1 | Active

Molecular target: T1, Histone deacetylase (Homo sapiens)
Test: Inhibition of HDAC in human HeLa nuclear extract assessed as enzyme residual activity at 25 uM using Boc-Lys(acetyl)-AMC as substrate and measured after 15 mins by fluorescence assay relative to control
Assay type: cell-free
Details: not given
How it was run: as §1

Row | Compound | Activity
40 | CCCC(CCC)C(=O)N(C)/N=N/c1ccc(C(=O)OCC)cc1 | 79.8%
41 | CCCC(CCC)C(=O)N(C)/N=N/c1ccc(Cl)cc1 | 85.8%
42 | CCCC(CCC)C(=O)N(C)/N=N/c1ccc(C(N)=O)cc1 | 91.6%
43 | CCCC(CCC)C(=O)N(C)/N=N/c1ccc(C(C)=O)cc1 | 94.8%

Test system: not listed separately
Test: Stability in 80% human plasma assessed as half life by HPLC analysis
Assay type: ADME, cell-free
Details: not given
How it was run: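 Plasma pooled from 13 donors (heparin), stored at −18 °C, thawed slowly, diluted to 80% v/v with 10 mM PBS pH 7.4 at 37 °C; compound added from 10 mM acetonitrile stock; aliquots taken over time, centrifuged 12000 rpm 10 min, supernatant analyzed by HPLC for half-life; duplicate or triplicate runs.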

Row | Compound | half-life
44 | CCCC(CCC)C(=O)N(C)/N=N/c1ccc(C(=O)OCC)cc1 | > 40 h
45 | CCCC(CCC)C(=O)N(C)/N=N/c1ccc(Cl)cc1 | > 40 h
46 | CCCC(CCC)C(=O)N(C)/N=N/c1ccc(C(N)=O)cc1 | > 40 h
47 | CCCC(CCC)C(=O)N(C)/N=N/c1ccc(C(C)=O)cc1 | > 40 h

Test system: GL261
Test: Induction of apoptosis in mouse GL261 cells assessed as increase in early apoptotic cells at 10 uM incubated for 48 hrs by annexinV-PE/7-AAD staining based flow cytometric analysis
Assay type: functional, cell-based
Details: not given
How it was run: as §3

Row | Compound | Activity
48 | CCCC(CCC)C(=O)N(C)/N=N/c1ccc(C(N)=O)cc1 | Active
